In ChEMBL document CHEMBL4257586, “Polyheteroaryl Oxazole/Pyridine-Based Compounds Selected in Vitro as G-Quadruplex Ligands Inhibit Rock Kinase and Exhibit Antiproliferative Activity” (J Med Chem, 2018):
Where “and” joins values, the source holds several entries; their conditions need not be identical. Equal entries are not always repeated. Calls of active or inactive are those of the source. No cut-off for these calls is given here.

How the values were obtained:
Type in all cases: nucleic-acid assay
dsDNA = test: Binding affinity to duplex 26 DNA (unknown origin) assessed as change in melting temperature at 1 uM by FRET
Quadruplex DNA [1] = test: Binding affinity to 6-FAM labeled human proto-oncogene sequence FMycT G-quadruplex DNA assessed as change in melting temperature at 1 uM in presence of K+ buffer (1 mM KCl, 99 mM LiCl, 10 mM Li cacodylate) by FRET assay
How it was run: (§1)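 FRET melting in duplicate. Dual-labelled oligo (6-FAM/TAMRA) at 0.2 μM with ligand at 1 μM, in 10 mM Li cacodylate pH 7.2. Buffer was 10 mM KCl + 90 mM LiCl for F21T and 1 mM KCl + 99 mM LiCl for FMycT. Sample annealed 90 °C 5 min, cooled to 4 °C overnight. Equilibrated 5 min at 25 °C, then ramped 0.5 °C/min to 95 °C. FAM read 492/516 nm, normalized; Tm taken at the fitted inflection point.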

Quadruplex DNA [2] = test: Binding affinity to 6-FAM labeled human telomeric F21T G-quadruplex DNA assessed as change in melting temperature at 1 uM in K+ rich buffer (10 mM KCl, 90 mM LiCl, 10 mM Li cacodylate) by FRET assay; how it was run: as §1

| SMILES | Activity (dsDNA) | ΔTm (Quadruplex DNA [1]) | ΔTm (Quadruplex DNA [2]) |
| --- | --- | --- | --- |
| c1cc(-c2cnco2)nc(-c2ncc(-c3cc(OCCN4CCCCC4)cc(-c4cnc(-c5cccc(-c6cnco6)n5)o4)n3)o2)c1 | inactive | 2.5 to 4.3 °C | 5 to 7 °C |
| c1cc(-c2cnc(-c3cccc(-c4cnco4)n3)o2)nc(-c2cnc(-c3cccc(-c4cnco4)n3)o2)c1 | inactive | 2.5 to 4.3 °C | 5 to 7 °C |
| CN(C)CCOc1cc(-c2ncc(-c3ccccn3)o2)nc(-c2ncc(-c3ccccn3)o2)c1 | inactive | 1.8 to 2.9 °C | 11.6 °C and 11 °C |
| CN(C)CCOc1cc(-c2cnc(-c3cccc(-c4cnco4)n3)o2)nc(-c2cnc(-c3cccc(-c4cnco4)n3)o2)c1 | inactive | 2.5 to 4.3 °C | 5 to 7 °C |
| c1ccc(-c2cnc(-c3cccc(-c4ncc(-c5ccccn5)o4)n3)o2)nc1 | inactive | 1.8 to 2.9 °C | 5.3 °C |
| c1ccc(-c2ncc(-c3cccc(-c4cnc(-c5ccccn5)o4)n3)o2)nc1 | inactive | – | – |
